Measured values reported in ChEMBL document CHEMBL2331545, “Synthesis of antioxidants for prevention of age-related macular degeneration” (J Nat Prod, 2013).
Calls of active or inactive are those of the source. No cut-off for these calls is given here.

Columns and labels:
[1] = system: ARPE-19; assay: Inhibition of intracellular A2E photooxidation in human ARPE19 cells at 20 uM after 18 days; format: functional, cell-based
How it was run: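 ARPE-19 cells (lacking endogenous A2E) grown to confluence for 5 days, then fed 10 µM synthetic A2E for 18 days in medium with 10% FBS. Antioxidant at 20 µM present on days 10–18. Cells washed in DPBS and irradiated at 430 nm (2.8 mW/cm2) for 10 min. Trypsinised, counted, dried, methanol-extracted. A2E quantified by reversed-phase HPLC; loss versus unirradiated cells gave percent photooxidation.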

[2] = Inhibition of A2E photooxidation at 100 uM after 5 mins by reversed-phase HPLC analysis; format: functional
How it was run: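 Cell-free assay: A2E (200 µM DMSO stock) added to DPBS, antioxidant from DMSO solution added to 100 µM final. Irradiated at 430 nm (2.8 mW/cm2) for 5 min. Samples diluted with EtOH and analysed by reversed-phase HPLC under dim red light. Percent photooxidation taken as A2E loss relative to unirradiated samples.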

Row | SMILES | inhibition [1] | inhibition [2]
1 | CN(CCN(C)Cc1c(O)cc(O)c2c(=O)c(O)c(-c3ccc(O)c(O)c3)oc12)Cc1c(O)cc(O)c2c(=O)c(O)c(-c3ccc(O)c(O)c3)oc12 | Active | Active
2 | O=c1c(O)c(-c2ccc(O)c(O)c2)oc2c(CN3CCc4cc(O)c(O)cc4C3)c(O)cc(O)c12 | Active | Active
3 | O=c1c(O)c(-c2ccc(O)c(O)c2)oc2c(CN3CCOCC3)c(O)cc(O)c12 | Active | Active
4 | O=c1c(O)c(-c2ccc(O)c(O)c2)oc2cc(O)cc(O)c12 | Active | Active
5 | O=c1c(O)c(-c2ccc(O)c(O)c2)oc2c(CN3CCN(Cc4c(O)cc(O)c5c(=O)c(O)c(-c6ccc(O)c(O)c6)oc45)CC3)c(O)cc(O)c12 | Active | Active
